Test results published in ChEMBL document CHEMBL5316292 (J Med Chem, 2023).
Active and inactive are the calls of the source. No cut-off for these calls is given here.

Tests used:
VCaP [1] = test: Downregulation of ERG gene levels in human VCaP cells incubated for 24 hrs by qRT-PCR analysis; assay type: functional, cell-based; details: dose 25-2500 nM
Method in brief: (§1)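 VCaP cells grown to 50% confluence, then treated with compound or DMSO (Methods state 16 h, legend states 24 h). Total RNA isolated, cDNA made from 1 µg RNA, SYBR Green qPCR run in triplicate. Expression by ΔΔCt, normalised to GAPDH. Three independent experiments, SEM.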

[2] = molecular target: T1, Bromodomain-containing protein 3 (Homo sapiens, UniProt Q15059); test: Induction of BRD3 degradation in human MDA-MB-231 cells assessed as decrease in BET half life at 10 uM incubated for 8 hrs in presence of cycloheximide by immunoblotting analysis; assay type: cell-based
Method in brief: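 MDA-MB-231 time-course. Cells given 50 µg/mL cycloheximide plus DMSO, or 50 µg/mL cycloheximide plus 10 µM compound. RIPA lysates immunoblotted for BRD2, BRD3 and BRD4 with GAPDH as control.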
Target sequence in this assay (Q15059 2-726 limits assumed): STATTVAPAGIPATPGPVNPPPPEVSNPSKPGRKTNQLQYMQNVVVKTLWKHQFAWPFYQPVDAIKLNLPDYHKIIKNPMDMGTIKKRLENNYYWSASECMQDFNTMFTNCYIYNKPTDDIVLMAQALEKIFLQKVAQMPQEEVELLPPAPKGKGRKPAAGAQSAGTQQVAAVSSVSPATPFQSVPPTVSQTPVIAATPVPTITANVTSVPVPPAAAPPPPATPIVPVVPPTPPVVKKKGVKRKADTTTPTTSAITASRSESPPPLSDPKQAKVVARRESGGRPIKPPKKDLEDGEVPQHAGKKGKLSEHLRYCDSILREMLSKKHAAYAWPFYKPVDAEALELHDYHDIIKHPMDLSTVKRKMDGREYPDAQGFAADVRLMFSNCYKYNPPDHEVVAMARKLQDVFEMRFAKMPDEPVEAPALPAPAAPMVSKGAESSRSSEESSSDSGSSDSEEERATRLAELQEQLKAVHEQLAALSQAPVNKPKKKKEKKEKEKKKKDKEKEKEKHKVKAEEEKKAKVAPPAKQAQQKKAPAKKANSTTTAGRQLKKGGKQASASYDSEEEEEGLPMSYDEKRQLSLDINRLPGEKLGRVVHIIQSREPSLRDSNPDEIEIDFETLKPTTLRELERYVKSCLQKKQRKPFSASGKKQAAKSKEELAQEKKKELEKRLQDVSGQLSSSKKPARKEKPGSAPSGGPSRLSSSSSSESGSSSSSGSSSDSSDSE

[3] = molecular target: T2, Bromodomain-containing protein 2 (Homo sapiens, UniProt P25440); test: Binding affinity to human partial length BRD2 BD1 (K71 to N194 residues) expressed in bacterial expression system assessed as change in melting temperature at 50 uM at 20 to 85 degreeC by SYPRO orange staining based thermal shift assay
Method in brief: (§2)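 DSF thermal shift. 10 µM BD in 50 mM HEPES, 500 mM NaCl pH 7.5, with 50 µM compound or DMSO-matched control and 1:1000 Sypro Orange (ex 465/em 590 nm). Ramp 20–85 °C at 0.03 °C/s. Tm taken as the midpoint between fluorescence max and min. At least three independent experiments, SEM in °C.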
Target sequence in this assay (P25440 whole entry, looked up, the tested form may be a part): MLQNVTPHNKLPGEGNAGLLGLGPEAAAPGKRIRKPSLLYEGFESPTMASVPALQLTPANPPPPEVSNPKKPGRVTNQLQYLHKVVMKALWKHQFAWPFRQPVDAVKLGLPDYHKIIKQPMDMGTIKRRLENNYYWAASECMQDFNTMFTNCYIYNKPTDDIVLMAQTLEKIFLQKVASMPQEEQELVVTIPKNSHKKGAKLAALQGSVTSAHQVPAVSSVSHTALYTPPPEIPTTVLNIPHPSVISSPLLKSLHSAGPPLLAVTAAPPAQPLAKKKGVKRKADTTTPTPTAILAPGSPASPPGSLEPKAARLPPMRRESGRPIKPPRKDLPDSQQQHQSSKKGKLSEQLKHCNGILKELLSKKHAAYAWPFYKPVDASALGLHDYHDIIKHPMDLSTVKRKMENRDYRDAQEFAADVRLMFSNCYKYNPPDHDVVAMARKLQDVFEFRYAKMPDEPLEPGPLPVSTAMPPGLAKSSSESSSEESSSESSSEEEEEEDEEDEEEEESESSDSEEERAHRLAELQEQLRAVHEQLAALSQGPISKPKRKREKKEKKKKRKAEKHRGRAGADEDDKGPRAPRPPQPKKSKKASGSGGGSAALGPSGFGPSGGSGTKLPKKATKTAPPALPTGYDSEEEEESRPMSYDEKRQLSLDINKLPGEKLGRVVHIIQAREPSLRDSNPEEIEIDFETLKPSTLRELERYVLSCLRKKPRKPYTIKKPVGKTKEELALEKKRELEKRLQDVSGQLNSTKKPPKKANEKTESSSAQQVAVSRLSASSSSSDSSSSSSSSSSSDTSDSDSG

[4] = molecular target: T3, Bromodomain-containing protein 4 (Homo sapiens, UniProt O60885); test: Induction of BRD4 degradation in human PC-3 cells incubated for 16 hrs by immunoblotting analysis; assay type: cell-based
Method in brief: (§3)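 MDA-MB-231 or PC-3 cells at 50% confluence in DMEM/10% FBS/pen-strep, treated 16 h with doses falling tenfold from 10 µM to 1 nM. RIPA lysates immunoblotted for BRD2, BRD3 and BRD4 with GAPDH as control. DC50 derived from band densitometry. SEM, n = 2.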

[5] = molecular target: T2, Bromodomain-containing protein 2; test: Binding affinity to human partial length BRD2 BD2 (E348to D455 residues) expressed in bacterial expression system using H4K5acIC8acK12acK16ac-biotinylated peptide as substrate preincubated for 30 mins followed by substrate addition by AlphaScreen assay
Method in brief: (§4)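 AlphaScreen. Biotinylated H4K5acK8acK12acK16ac peptide added at equal concentration to protein for 30 min. Donor and acceptor beads (25 µg/mL each) added, ≥1 h in the dark. Triplicate, curve-fitted, SEM.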
Target sequence in this assay (P25440 whole entry, the tested form may be a part): as the sequence (P25440 whole entry, looked up, the tested form may be a part) above

PC-3 = test: Antiproliferative activity against androgen-insensitive human PC-3 cells assessed as reduction in cell viability measured after 72 hrs by MTS assay; assay type: functional, cell-based; details: PC-3, 72 h
Method in brief: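 MTS viability assay run in triplicate wells. Serial dilutions in DMSO were given, with DMSO as negative control and doxorubicin as positive control, and incubated 72 h. MTS reagent was added for 2 h and absorbance read at 490 nm. % cytotoxicity = (A_medium − A_treatment)/A_medium × 100. EC50 ± SD was taken from dose-response curves of at least three independent experiments.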

DU-145 = test: Antiproliferative activity against AR-negative human DU-145 cells assessed as reduction in cell viability measured after 72 hrs by MTS assay; details: DU-145, 72 h
[6] = molecular target: T1, Bromodomain-containing protein 3; test: Induction of BRD3 degradation in human MDA-MB-231 cells at 10 uM by immunoblotting analysis; assay type: cell-based; details: time 8.0 hrs
Target sequence in this assay (Q15059 2-726 limits assumed): as the sequence (Q15059 2-726 limits assumed) above

[7] = molecular target: T2, Bromodomain-containing protein 2; test: Induction of BRD2 degradation in human MDA-MB-231 cells incubated for 16 hrs by immunoblotting analysis; assay type: cell-based; method in brief: as §3
Target sequence in this assay (P25440 whole entry, the tested form may be a part): as the sequence (P25440 whole entry, looked up, the tested form may be a part) above

VCaP [8] = test: Downregulation of BRD2 mRNA levels in human VCaP cells at 25 to 2500 nM incubated for 24 hrs by qRT-PCR analysis; assay type: functional, cell-based; details: dose 25-2500 nM; method in brief: as §1
VCaP [9] = test: Downregulation of PSA […] expression in human VCaP cells incubated for 24 hrs by qRT-PCR analysis; assay type: functional, cell-based; details: dose 25-2500 nM; method in brief: as §1
[10] = molecular target: T3, Bromodomain-containing protein 4; details: dose 50.0 µM
MDA-MB-231 = test: Effect on BET mRNA levels in human MDA-MB-231 cells at 0.025 to 2.5 uM incubated for 24 hrs by qRT-PCR analysis; assay type: functional, cell-based; details: dose 0.025-2.5 µM
Method in brief: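 MDA-MB-231 cells treated for 24 h at doses rising tenfold from 25 nM to 2.5 µM. Gene expression measured by qRT-PCR. SEM, n = 3.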

VCaP [11] = test: Antiproliferative activity against AR-positive human VCaP cells assessed as reduction in cell viability measured after 72 hrs by MTS assay; assay type: functional, cell-based
Method in brief: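 VCaP cells in 96-well plates, compound serially diluted in DMSO and run in triplicate wells for 72 h. MTS reagent added for 2 h, absorbance read at 490 nm. % cytotoxicity = (A_medium − A_treatment)/A_medium × 100. EC50 and SD taken from dose-response curves, at least three independent experiments.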

[12] = molecular target: T2, Bromodomain-containing protein 2; test: Binding affinity to human partial length BRD2 BD2 (E348 to D455 residues) expressed in bacterial expression system assessed as change in melting temperature at 50 uM at 20 to 85 degreeC by SYPRO orange staining based thermal shift assay; method in brief: as §2
Target sequence in this assay (P25440 whole entry, looked up, the tested form may be a part): as above

[13] = molecular target: Bromodomain testis-specific protein (Homo sapiens, UniProt Q58F21); test: Binding affinity to human partial length BRDT BD2 (K250 to E382 residues) expressed in bacterial expression system using H4K5acIC8acK12acK16ac-biotinylated peptide as substrate preincubated for 30 mins followed by substrate addition by AlphaScreen assay; method in brief: as §4
[14] = molecular target: T2, Bromodomain-containing protein 2; test: Binding affinity to human partial length BRD2 BD1 (K71 to N194 residues) expressed in bacterial expression system using H4K5acIC8acK12acK16ac-biotinylated peptide as substrate preincubated for 30 mins followed by substrate addition by AlphaScreen assay; method in brief: as §4
Target sequence in this assay (P25440 whole entry, the tested form may be a part): as the sequence (P25440 whole entry, looked up, the tested form may be a part) above

[15] = molecular target: T1, Bromodomain-containing protein 3; test: Binding affinity to 6His-tagged BRD3-BD1 (unknown origin) by MST assay
Method in brief: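 His6-tagged BD (80 nM) after size-exclusion, labelled 1:1 with 10 nM Red-tris-NTA in PBST (0.05% Tween-20) for 30 min at room temperature, then centrifuged. Mixed with an equal volume of serially diluted compound. Thermophoresis read at 40% LED/MST power. Triplicate data curve-fitted, error as SEM.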
Target sequence in this assay (Q15059 whole entry): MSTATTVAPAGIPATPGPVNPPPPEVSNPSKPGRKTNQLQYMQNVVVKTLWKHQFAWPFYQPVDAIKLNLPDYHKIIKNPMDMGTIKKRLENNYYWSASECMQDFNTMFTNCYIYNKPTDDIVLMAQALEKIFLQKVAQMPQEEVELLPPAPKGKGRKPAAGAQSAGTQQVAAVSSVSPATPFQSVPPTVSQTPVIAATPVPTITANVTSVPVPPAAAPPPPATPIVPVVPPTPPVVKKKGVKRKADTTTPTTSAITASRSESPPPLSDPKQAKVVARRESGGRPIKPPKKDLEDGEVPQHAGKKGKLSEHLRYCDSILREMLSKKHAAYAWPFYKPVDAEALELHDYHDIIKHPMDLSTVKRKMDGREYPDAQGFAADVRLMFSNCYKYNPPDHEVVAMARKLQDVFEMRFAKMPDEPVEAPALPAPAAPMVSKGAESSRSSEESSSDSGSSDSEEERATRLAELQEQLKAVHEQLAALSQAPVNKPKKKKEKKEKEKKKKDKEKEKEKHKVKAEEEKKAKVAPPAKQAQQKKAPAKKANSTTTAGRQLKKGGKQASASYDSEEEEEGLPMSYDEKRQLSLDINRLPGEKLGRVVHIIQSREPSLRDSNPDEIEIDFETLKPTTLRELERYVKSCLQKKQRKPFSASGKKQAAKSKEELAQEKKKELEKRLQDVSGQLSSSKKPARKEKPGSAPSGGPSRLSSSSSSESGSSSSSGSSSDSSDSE

[16] = molecular target: T1, Bromodomain-containing protein 3; test: Binding affinity to human partial length BRD3 BD2 (G306 to P416 residues) expressed in bacterial expression system using H4K5acIC8acK12acK16ac-biotinylated peptide as substrate preincubated for 30 mins followed by substrate addition by AlphaScreen assay; method in brief: as §4
Target sequence in this assay (Q15059 whole entry): as above

VCaP [17] = test: Downregulation of BRD3 mRNA levels in human VCaP cells at 25 to 2500 nM incubated for 24 hrs by qRT-PCR analysis; assay type: functional, cell-based; details: dose 25-2500 nM; method in brief: as §1
[18] = molecular target: T1, Bromodomain-containing protein 3; test: Binding affinity to human partial length BRD3 BD1 (P24 to E144 residues) expressed in bacterial expression system assessed as change in melting temperature at 50 uM at 20 to 85 degreeC by SYPRO orange staining based thermal shift assay; method in brief: as §2
Target sequence in this assay (Q15059 2-726 limits assumed): as the sequence (Q15059 2-726 limits assumed) above

`CC(=O)OC[C@]12CC[C@H]3[C@@H](C[C@H]4O[C@]45CC=CC(=O)[C@]35C)[C@]1(O)CC[C@@]2(O)[C@@](C)(O)[C@H]1CC(C)=C(C)C(=O)O1` was tested, and the Activity (VCaP [1]) was “Dose-Dependent Effect”, the Activity [2] was “Active” and the ΔTm [3] was 10.4 °C. For the same compound, the Activity [4] was “Dose-Dependent Effect”, the DC50 [4] was 56.7 nM and the IC50 [5] was 244 nM. The EC50 (PC-3) was 63 nM, the EC50 (DU-145) was 263 nM and the Activity [6] was “Active”. The DC50 [7] was over 10000 nM, the Activity (VCaP [8]) was “inactive” and the Activity (VCaP [9]) was “Dose-Dependent Effect”. The ΔTm [10] was 11.8 °C, the Activity (MDA-MB-231) was “inactive” and the EC50 (VCaP [11]) was 30.5 nM. The ΔTm [12] was 8.23 °C, the IC50 [13] was 119 nM and the IC50 [14] was 103 nM. For the same compound, the Kd [15] was 14.1 nM, the IC50 [16] was 108 nM and the Activity (VCaP [17]) was “inactive”. For the same compound, the ΔTm [18] was 12.5 °C.
